SKKanGAS inh: S. pyogenes SKKanGAS growth inhibitors in kanamycin, primary screen, streptokinase expression inhibitor project, SKKanGAS strain, BacTiter-Glo luminescence; 6 h; inhibition, % at 7.5 µM; 300,000 compounds, 1.3% hits;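 active = mean replicate score, as percent of positive control median, at least 50; inconclusive = mean below 50 but one replicate at or above 50; inactive = mean and every replicate below 50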;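 note: strain carries kanamycin resistance gene driven by streptokinase promoter and grows in 40 µg/ml kanamycin; loss of luminescence reflects streptokinase promoter inhibition or plain growth inhibition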
Beta apoptosis: inhibitors of cytokine-induced beta cell apoptosis, primary screen, luminescence; INS-1E cytokine-induced death, ATP luminescence, 48 h; percent of positive-control rescue, neutral wells zero; protection from apoptosis, % (test concentration not listed); 300,000 compounds, 0.8% hits; AID 435005, 2010;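 active = Every replicate reaches about 75%, or at least half do and their mean reaches it too, limit read from the data; inconclusive = At least half of replicates reach the limit but their mean does not; inactive = Under half of replicates reach the limit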;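 note: higher means more ATP so stronger rescue from cytokine killing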
CSC inhib: cancer stem cell viability inhibitors, primary screen, luminescence. cancer stem cell-like cells viability. inhibition, % at 7.5 µM. 300,000 compounds, 1.1% hits. AID 2717, 2010; in the data active = inhibition above about 75%; inconclusive = no clear call, values can overlap the other calls; tested in HMLE shEcad cells
Mdm2-MdmX inh: inhibitors of human Mdm2-MdmX association, primary screen, cell-based, luminescence, split luciferase, SaOS-2, uHTS | Protein Mdm4 (Homo sapiens) + E3 ubiquitin-protein ligase Mdm2 (Homo sapiens), … | SaOS-2 split-luciferase Mdm2/MdmX complementation | inhibition, % at 8 µM | 330,000 compounds, 3% hits;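 active = inhibition of at least 50% at 8 µM in the primary screen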
Target sequence (O15151 whole entry, looked up): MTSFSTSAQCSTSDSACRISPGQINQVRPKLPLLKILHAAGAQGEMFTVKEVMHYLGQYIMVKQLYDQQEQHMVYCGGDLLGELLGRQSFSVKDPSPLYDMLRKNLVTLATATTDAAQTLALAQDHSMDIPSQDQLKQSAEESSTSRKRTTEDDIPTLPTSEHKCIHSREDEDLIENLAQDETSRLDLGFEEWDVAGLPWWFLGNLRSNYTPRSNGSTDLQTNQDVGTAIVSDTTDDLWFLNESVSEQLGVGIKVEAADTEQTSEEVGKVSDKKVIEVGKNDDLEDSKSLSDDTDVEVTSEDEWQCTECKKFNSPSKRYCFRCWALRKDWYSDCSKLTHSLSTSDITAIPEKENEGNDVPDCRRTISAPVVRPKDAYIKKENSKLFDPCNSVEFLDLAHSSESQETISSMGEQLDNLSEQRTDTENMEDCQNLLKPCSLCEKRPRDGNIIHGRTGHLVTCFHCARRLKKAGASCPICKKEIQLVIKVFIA
Target sequence (Q00987 whole entry, looked up): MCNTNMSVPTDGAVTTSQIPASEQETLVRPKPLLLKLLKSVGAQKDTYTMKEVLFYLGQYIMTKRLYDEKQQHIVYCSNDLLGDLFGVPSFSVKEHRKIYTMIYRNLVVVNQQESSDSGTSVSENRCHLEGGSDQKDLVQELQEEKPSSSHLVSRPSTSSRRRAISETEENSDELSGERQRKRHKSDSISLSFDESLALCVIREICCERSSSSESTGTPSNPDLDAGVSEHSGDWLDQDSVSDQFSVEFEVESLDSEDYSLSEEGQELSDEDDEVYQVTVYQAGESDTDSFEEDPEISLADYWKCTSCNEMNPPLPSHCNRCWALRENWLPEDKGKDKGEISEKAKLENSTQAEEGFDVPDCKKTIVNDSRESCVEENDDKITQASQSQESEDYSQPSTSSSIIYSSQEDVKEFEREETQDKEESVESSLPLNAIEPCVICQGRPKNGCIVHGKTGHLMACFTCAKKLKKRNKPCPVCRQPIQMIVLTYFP
L major viab: Leishmania major promastigote growth inhibition, primary screen; 200,000 compounds, 9% hits; inhibition, % at 10 µM; AID 1063, 2008; Leishmania major promastigotes, resazurin fluorescence viability; in the data active = inhibition above about 50%;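 note: promastigotes grown with compound for 44 hours at 28 °C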
T cruzi inh: inhibitors of intracellular T. cruzi growth, primary screen, luminescence, NIH3T3 host cells; T. cruzi beta-gal in NIH3T3, 90 h; inhibition, % (test concentration not listed); 300,000 compounds, 1.4% hits; AID 1885, 2009;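 active = mean inhibition across valid replicates above about 55%, limit read from the data; inconclusive = mean below that limit but half or more replicates reach it; inactive = mean below it, under half of replicates reach it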;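 note: signal also drops with host cell toxicity which is not excluded here; higher percent means less beta-gal luminescence so fewer parasites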
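System: NIH/3T3 fibroblasts plus reporter T. cruzi. Medium: DMEM plus 2% FBS. Probe or stimulus: 5000 reporter trypomastigotes per well. Compound: single 50 nL compound addition per well in DMSO. Incubation: co-culture of at least 90 h after 3 h attachment. Detection: GalScreen β-gal luminescence, detergent lysis, 60 min. Evaluation: parasite load inhibition, %.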
Large screens that a line does not name were inactive. A selection: hits, their analogues and other compounds. The true share with any hit is near 9.4%.

CN(CCOc1ccccc1)C(=O)CCc1c[nH]c2ccccc12	none (no result: L major viab)
CN1c2ccsc2/C(=N/Nc2ccccc2)CS1(=O)=O	SKKanGAS inh 60
COc1ccc(C(=O)Nc2c(C)ccc3nsnc23)cc1[N+](=O)[O-]	L major viab 83 (no result: Beta apoptosis)
C=C(C)C1CC=C(CN2CCN(Cc3ccccc3)CC2)CC1 (stereo unspecified)	T cruzi inh 57 (no result: L major viab)
COc1ccccc1C(=O)NCC1CCN(c2ccc(S(=O)(=O)N3CCOCC3)cc2)CC1	L major viab 100
CCn1cc(CN2CCc3c([nH]c4ccccc34)C2c2ccc(F)c(OC)c2)c(C)n1 (stereo unspecified)	none
Cc1cc(=O)n2c3ccccc3n(CC(O)CN3CCC(C)CC3)c2c1C#N (stereo unspecified)	none (no result: Beta apoptosis, CSC inhib, Mdm2-MdmX inh)
COc1cc(CC(=O)OCC(=O)Nc2ccc(N(C)C)cc2)cc(OC)c1OC	none (no result: SKKanGAS inh, L major viab, T cruzi inh)
CN(CCCNC(=O)c1cccn2c(=O)c3ccccc3nc12)Cc1ccccc1	L major viab 100
Cc1ccc(CNC(=O)CNC(=S)N(Cc2ccccc2)Cc2ccccc2F)cc1	none (no result: Beta apoptosis, CSC inhib, Mdm2-MdmX inh)
CCO[C@@H]1OC(C(=O)O)=C[C@H](c2ccc3c(c2)OCO3)[C@H]1CCCO	none
CNC(=S)N1N=C(c2cccs2)CC1c1ccc(OC)cc1 (stereo unspecified)	none (no result: L major viab)
O=C(NC(=S)Nc1ccccc1N1CCCCC1)c1cccs1	L major viab 91
Cc1nc2ccccc2c(=O)n1/N=C/c1cn(-c2ccccc2)nc1-c1cccs1	L major viab 56
Cc1ccc(NC(=O)OCCN2CCN(Cc3ccccc3)CCC2=O)cc1	L major viab 74.1
CCCCNCCOCCOc1ccc(C)cc1Br	L major viab 98.2
CCNC(=S)Nc1cccc(S(=O)(=O)Nc2ccccc2OC)c1	none (no result: L major viab)
O=C(/C=C\c1ccc2c(c1)OCO2)Nc1nnc(SCC(=O)OCc2ccccc2)s1	L major viab 92
O=C1Nc2ccccc2N=C(c2ccccc2)c2ccccc21	none (no result: L major viab)
CCN(CC)S(=O)(=O)c1ccc(/C=C/C(=O)Nc2ccc(Br)cc2F)cc1	L major viab 99
O=[N+]([O-])c1ccc(O)c(Nc2ncnc3ccc(Br)cc23)c1	SKKanGAS inh 50.6
Cc1ccc(NC(=O)CCNS(=O)(=O)c2cc(Br)cnc2N)cc1Cl	none
Cc1cc(C)c(OCCN2CCCC2)c(Cl)c1	none (no result: Beta apoptosis, L major viab)
COC(=O)CSc1nnc(NC(=O)c2ccc3c(c2)OCO3)s1	SKKanGAS inh 52 (no result: Beta apoptosis, L major viab)
CC(NCc1cccc(OCc2ccccc2)c1)C(O)c1ccccc1 (stereo unspecified)	L major viab 100
Cc1ccc(OCCCN2C(=O)C(=O)c3cccc(C)c32)cc1	none
Cc1ccc(NC(=S)N(CCCN2CCOCC2)Cc2cccs2)c(C)c1	L major viab 69
CCN(C(=O)COC(=O)c1cccnc1SC)C1CCS(=O)(=O)C1 (stereo unspecified)	none (no result: CSC inhib)
CCC(=O)N1c2ccc(S(=O)(=O)N3CCN(CC)CC3)cc2CC1C (stereo unspecified)	none (no result: L major viab)
CCC(C)NCCOCCOc1cc(C)c(Cl)c(C)c1 (stereo unspecified)	L major viab 87, T cruzi inh inconclusive
CCN(c1cccc(C)c1)S(=O)(=O)c1ccc2c3c(cccc13)C(=O)N2	L major viab 99
COc1ccc(-c2sc(NC(C)=O)nc2-c2ccccc2)cc1	L major viab 66 (no result: CSC inhib)
O=C(CNC(=O)c1ccccc1)OCc1cccc([N+](=O)[O-])c1	L major viab 56
OC(CN1CCN(Cc2ccccc2)CC1)c1ccccc1 (stereo unspecified)	L major viab 69
Cc1cc(C)c(OCC(=O)OCC(=O)NCCC2=CCCCC2)c(C)c1	none (no result: L major viab)
